{"source": "ChEMBL document CHEMBL1130127", "about": "“Synthesis, photophysical properties, in vivo photosensitizing efficacy, and human serum albumin binding properties of some novel bacteriochlorins” (J Med Chem, 1997)", "key": {"[1]": {"test_system": "Mus musculus", "assay": "The compound was tested in vivo for photosensitizing efficacy in DBA/2 Mice transplanted with SMT/F tumors and the activity is expressed as % response (6-10 days) 3 hours post injection at 5.0 mg/kg concentration", "type": "functional", "outline": "(§1)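 Female DBA/2 HA-DD mice, 5-7 weeks old. A 1 mm SMT-F tumor piece from a donor was trocar-implanted subcutaneously in the axilla. At about 5 mm tumor diameter, sensitizer in 1% Tween 80/water was given iv; dose was based on extinction coefficient. At 3 or 24 h after injection, restrained mice had the tumor lit with 135 J/cm2 laser light at the in vivo long-wavelength maximum. Tumor response was followed to day 30; six mice/group.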"}, "[2]": {"target": "T1, Albumin (Homo sapiens, UniProt P02768)", "T1 sequence (P02768 whole entry)": "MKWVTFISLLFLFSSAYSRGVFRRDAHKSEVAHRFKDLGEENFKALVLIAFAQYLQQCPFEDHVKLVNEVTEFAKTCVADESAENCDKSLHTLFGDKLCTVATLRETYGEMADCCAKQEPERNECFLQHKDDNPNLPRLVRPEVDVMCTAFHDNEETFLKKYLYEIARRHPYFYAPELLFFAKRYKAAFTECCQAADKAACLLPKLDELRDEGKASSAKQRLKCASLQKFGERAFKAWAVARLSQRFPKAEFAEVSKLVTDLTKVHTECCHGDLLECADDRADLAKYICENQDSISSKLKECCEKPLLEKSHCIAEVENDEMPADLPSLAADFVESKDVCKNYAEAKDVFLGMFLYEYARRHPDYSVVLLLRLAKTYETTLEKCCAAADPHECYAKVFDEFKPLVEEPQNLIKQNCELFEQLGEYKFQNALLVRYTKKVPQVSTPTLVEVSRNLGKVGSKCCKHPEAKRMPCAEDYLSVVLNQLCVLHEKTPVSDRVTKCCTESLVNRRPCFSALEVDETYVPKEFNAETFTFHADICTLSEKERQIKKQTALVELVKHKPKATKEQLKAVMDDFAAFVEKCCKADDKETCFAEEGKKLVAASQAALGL", "assay": "Binding affinity against Human serum albumin(Site I).", "outline": "(§2)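 Fluorometric titration: HSA and sensitizer fixed at 1 × 10^-6 mol/L. Site probe varied 4 × 10^-7 to 2 × 10^-6 mol/L: DNSA for site I, read at 472 nm; DP for site II, read at 476 nm; excitation 340 nm. Incubated 4 °C, pH 7.0, 4 h, dark. Bound probe taken from standard curves of free probe (water) and HSA-bound probe (2.5 × 10^-5 mol/L HSA).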"}, "[3]": {"test_system": "Mus musculus", "assay": "The compound was tested in vivo for photosensitizing efficacy in DBA/2 Mice transplanted with SMT/F tumors and the activity is expressed as % response (1-5 days) 3 hours post injection at 2.5 mg/kg concentration", "type": "functional", "outline": "as §1"}, "[4]": {"test_system": "Mus musculus", "assay": "The compound was tested in vivo for photosensitizing efficacy in DBA/2 Mice transplanted with SMT/F tumors and the activity is expressed as % response (6-10 days) 3 hours post injection at 1 mg/kg concentration; No response", "type": "functional, organism-based", "design": "dose 1 mg/kg", "outline": "as §1"}, "[5]": {"test_system": "Mus musculus", "assay": "The compound was tested in vivo for photosensitizing efficacy in DBA/2 Mice transplanted with SMT/F tumors and the activity is expressed as % response (11-15 days) 3 hours post injection at 1 mg/kg concentration; No response", "type": "functional, organism-based", "design": "dose 1 mg/kg", "outline": "as §1"}, "[6]": {"test_system": "Mus musculus", "assay": "The compound was tested in vivo for photosensitizing efficacy in DBA/2 Mice transplanted with SMT/F tumors and the activity is expressed as % response (16-20 days) 3 hours post injection at 2.5 mg/kg concentration", "type": "functional", "outline": "as §1"}, "[7]": {"target": "T1, Albumin", "assay": "Binding affinity against Human serum albumin(Site II).", "outline": "as §2"}, "[8]": {"test_system": "Mus musculus", "assay": "The compound was tested in vivo for photosensitizing efficacy in DBA/2 Mice transplanted with SMT/F tumors and the activity is expressed as % response (21-25 days) 3 hours post injection at 2.5 mg/kg concentration", "type": "functional", "outline": "as §1"}, "[9]": {"test_system": "Mus musculus", "assay": "The compound was tested in vivo for photosensitizing efficacy in DBA/2 Mice transplanted with SMT/F tumors and the activity is expressed as % response (21-25 days) 3 hours post injection at 1 mg/kg concentration; No response", "type": "functional, organism-based", "design": "dose 1 mg/kg", "outline": "as §1"}, "[10]": {"test_system": "Mus musculus", "assay": "The compound was tested in vivo for photosensitizing efficacy in DBA/2 Mice transplanted with SMT/F tumors and the activity is expressed as % response (26-30 days) 3 hours post injection at 1 mg/kg concentration; No response", "type": "functional, organism-based", "design": "dose 1 mg/kg", "outline": "as §1"}, "[11]": {"test_system": "Mus musculus", "assay": "The compound was tested in vivo for photosensitizing efficacy in DBA/2 Mice transplanted with SMT/F tumors and the activity is expressed as % response (11-15 days) 3 hours post injection at 2.5 mg/kg concentration", "type": "functional", "outline": "as §1"}, "[12]": {"test_system": "Mus musculus", "assay": "The compound was tested in vivo for photosensitizing efficacy in DBA/2 Mice transplanted with SMT/F tumors and the activity is expressed as % response (6-10 days) 3 hours post injection at 2.5 mg/kg concentration", "type": "functional", "outline": "as §1"}, "[13]": {"test_system": "Mus musculus", "assay": "The compound was tested in vivo for photosensitizing efficacy in DBA/2 Mice transplanted with SMT/F tumors and the activity is expressed as % response (26-30 days) 3 hours post injection at 2.5 mg/kg concentration", "type": "functional", "outline": "as §1"}, "[14]": {"test_system": "Mus musculus", "assay": "The compound was tested in vivo for photosensitizing efficacy in DBA/2 Mice transplanted with SMT/F tumors and the activity is expressed as % response (1-5 days) 3 hours post injection at 2 1 mg/kg concentration; No response", "type": "functional, organism-based", "design": "dose 1 mg/kg", "details": "at 1 mg/kg", "outline": "as §1"}, "[15]": {"test_system": "Mus musculus", "assay": "The compound was tested in vivo for photosensitizing efficacy in DBA/2 Mice transplanted with SMT/F tumors and the activity is expressed as % response (11-15 days) 3 hours post injection at 5.0 mg/kg concentration", "type": "functional", "outline": "as §1"}, "[16]": {"test_system": "Mus musculus", "assay": "The compound was tested in vivo for photosensitizing efficacy in DBA/2 Mice transplanted with SMT/F tumors and the activity is expressed as % response (21-25 days) 3 hours post injection at 5.0 mg/kg concentration; No response", "type": "functional, organism-based", "design": "dose 5 mg/kg", "outline": "as §1"}, "[17]": {"test_system": "Mus musculus", "assay": "The compound was tested in vivo for photosensitizing efficacy in DBA/2 Mice transplanted with SMT/F tumors and the activity is expressed as % response (26-30 days) 3 hours post injection at 5.0 mg/kg concentration; No response", "type": "functional, organism-based", "design": "dose 5 mg/kg", "outline": "as §1"}, "[18]": {"test_system": "Mus musculus", "assay": "The compound was tested in vivo for photosensitizing efficacy in DBA/2 Mice transplanted with SMT/F tumors and the activity is expressed as % response (16-20 days) 3 hours post injection at 1 mg/kg concentration; No response", "type": "functional, organism-based", "design": "dose 1 mg/kg", "outline": "as §1"}, "[19]": {"test_system": "Mus musculus", "assay": "The compound was tested in vivo for photosensitizing efficacy in DBA/2 Mice transplanted with SMT/F tumors and the activity is expressed as % response (1-5 days) 3 hours post injection at 5.0 mg/kg concentration", "type": "functional", "outline": "as §1"}, "[20]": {"test_system": "Mus musculus", "assay": "The compound was tested in vivo for photosensitizing efficacy in DBA/2 Mice transplanted with SMT/F tumors and the activity is expressed as % response (16-20 days) 3 hours post injection at 5.0 mg/kg concentration", "type": "functional", "outline": "as §1"}}, "note": "Activity calls are given as the source filed them. No cut-off for these calls is given here.", "data": [{"smiles": "CCc1c(C)c2[nH]c1cc1[nH]c(cc3nc4c(c5nc(c2C=O)[C@@H](C)[C@@H]5CCC(=O)OC)CCC4=C3C)C(=O)C1(C)CC", "note": "(stereo not given in full)", "values": [{"measurement": "Response", "setting": "[1]", "result": 60, "unit": "%"}, {"measurement": "Binding constant", "setting": "[2]", "result": "500000 l M-1"}, {"measurement": "Response", "setting": "[3]", "result": 100, "unit": "%"}, {"measurement": "Response", "setting": "[4]", "result": "inactive"}, {"measurement": "Response", "setting": "[5]", "result": "inactive"}, {"measurement": "Response", "setting": "[6]", "result": 60, "unit": "%"}, {"measurement": "Binding constant", "setting": "[7]", "result": "500000 l M-1"}, {"measurement": "Response", "setting": "[8]", "result": 60, "unit": "%"}, {"measurement": "Response", "setting": "[9]", "result": "inactive"}, {"measurement": "Response", "setting": "[10]", "result": "inactive"}, {"measurement": "Response", "setting": "[11]", "result": 80, "unit": "%"}, {"measurement": "Response", "setting": "[12]", "result": 100, "unit": "%"}, {"measurement": "Response", "setting": "[13]", "result": 20, "unit": "%"}, {"measurement": "Response", "setting": "[14]", "result": "inactive"}, {"measurement": "Response", "setting": "[15]", "result": 60, "unit": "%"}, {"measurement": "Response", "setting": "[16]", "result": "inactive"}, {"measurement": "Response", "setting": "[17]", "result": "inactive"}, {"measurement": "Response", "setting": "[18]", "result": "inactive"}, {"measurement": "Response", "setting": "[19]", "result": 100, "unit": "%"}, {"measurement": "Response", "setting": "[20]", "result": 0, "unit": "%"}]}]}
